Measured values of several laboratories.
Each line is one published result; the experiments were not run side by side.
Target: Tyrosine-protein kinase Mer (MERTK, Homo sapiens, UniProt Q12866)
Sequence (Q12866 21-999, as in one of the studies): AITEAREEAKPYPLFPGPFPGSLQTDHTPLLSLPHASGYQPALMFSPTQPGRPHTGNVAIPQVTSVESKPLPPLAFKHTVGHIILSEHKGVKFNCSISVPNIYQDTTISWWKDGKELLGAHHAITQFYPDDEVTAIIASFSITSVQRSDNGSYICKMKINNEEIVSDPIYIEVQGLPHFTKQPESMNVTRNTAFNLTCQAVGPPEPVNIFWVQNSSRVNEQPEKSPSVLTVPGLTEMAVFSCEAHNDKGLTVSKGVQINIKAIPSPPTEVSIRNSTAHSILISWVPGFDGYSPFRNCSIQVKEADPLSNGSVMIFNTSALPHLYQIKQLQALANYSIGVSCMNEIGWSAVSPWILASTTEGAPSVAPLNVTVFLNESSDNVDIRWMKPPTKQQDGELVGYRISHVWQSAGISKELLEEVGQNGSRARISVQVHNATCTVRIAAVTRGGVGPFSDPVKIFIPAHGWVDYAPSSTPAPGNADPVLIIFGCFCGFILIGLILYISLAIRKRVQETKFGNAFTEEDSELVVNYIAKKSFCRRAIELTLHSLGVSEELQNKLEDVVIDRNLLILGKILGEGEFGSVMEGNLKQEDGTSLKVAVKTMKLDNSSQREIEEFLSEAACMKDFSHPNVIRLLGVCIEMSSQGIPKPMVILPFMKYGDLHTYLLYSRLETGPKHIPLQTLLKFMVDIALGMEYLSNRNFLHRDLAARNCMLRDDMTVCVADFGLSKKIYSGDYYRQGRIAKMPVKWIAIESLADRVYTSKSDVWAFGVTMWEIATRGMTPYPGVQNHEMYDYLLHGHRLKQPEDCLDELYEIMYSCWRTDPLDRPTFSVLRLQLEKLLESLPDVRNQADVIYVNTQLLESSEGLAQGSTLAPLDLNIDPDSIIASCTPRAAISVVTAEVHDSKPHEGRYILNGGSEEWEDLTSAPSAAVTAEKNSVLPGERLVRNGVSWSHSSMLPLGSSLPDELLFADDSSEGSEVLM

Cn1c2c(Cl)c(Cl)ccc2c2cn[nH]c(=O)c21
ΔTm (thermal stability, DSF; 10 µM): -0.5 °C

O=C1NC(=O)c2cc(Nc3ccc(F)cc3)c(Nc3ccc(F)cc3)cc21
remaining signal (cell-free assay; 0.5 µM): 97.4%

Cc1ccc(NC(=O)c2ccc(C)c(C(F)(F)F)c2)cc1C#Cc1nn(C2CCC(O)CC2)c2ncnc(N)c12 (stereo not drawn)
remaining signal (cell-free assay; 10 µM): 0%

CNCc1ccccc1-c1csc([C@H](C)Nc2nc(C)nc3cc(OC)c(OC)cc23)c1
remaining binding (cell-free assay, competition with immobilised ligand; 1 µM): 72%

COc1cc2nccc(Oc3ccc(NC(=O)c4c5n(n(-c6ccc(F)cc6)c4=O)CCCC5)cc3)c2cc1OC
inhibition (enzyme activity, inhibitor; 0.1 µM): 100%

CNC(=O)c1cc(Oc2ccc(NC(=O)Nc3ccc(Cl)c(C(F)(F)F)c3)cc2)ccn1
inhibition (enzyme activity, inhibitor; 10 µM): 82%

COc1cc(Cl)c(C(=O)N[C@@H](CN[C@H]2CC[C@@H](N)CC2)Cc2ccc(C#N)cc2)cc1-c1ccc(CN[C@H](C)c2ccc(C)cc2)o1
remaining activity (enzyme activity, inhibitor; 1 µM): 99%

Cn1c2c(c3ccc(Cl)c(Cl)c31)C(C#N)C1(CCOCC1)NC2=O (stereo not drawn)
ΔTm (thermal stability, DSF; 10 µM): -0.5 °C

CC(C)(C)c1nc(-c2cccc(NS(=O)(=O)c3c(F)cccc3F)c2F)c(-c2ccnc(N)n2)s1
remaining activity (enzyme activity, inhibitor, radiometric; 1 µM): 115%

Cn1c2c(Cl)c(Cl)ccc2c2cc[nH]c(=O)c21
ΔTm (thermal stability, DSF; 10 µM): 1.3 °C

COc1cc2ncnc(Nc3ccc(Oc4ccccc4)c(C)c3C)c2cc1OC
inhibition (enzyme activity, inhibitor; 1 µM): 28%

CN1CC(Oc2cnc(C#N)cc2-c2ccn3nc(NC(=O)C4CC4)cc3c2)C1
inhibition (enzyme activity, inhibitor; 1 µM): 0%

Cc1nccc(COC(=O)N2C[C@@H]3[C@@H](CNC(=O)c4ccc5[nH]nnc5c4)[C@@H]3C2)n1
remaining binding (cell-free assay, competition with immobilised ligand; 1 µM): 100%

Cc1ccc(Nc2nccc(N(C)c3ccc4c(C)n(C)nc4c3)n2)cc1S(N)(=O)=O
inhibition (enzyme activity, inhibitor; 10 µM): 87%

O=C(Nc1cnn(-c2csc(C(=O)NC3COC3)c2)c1)Nc1c(F)cccc1Cl
remaining activity (enzyme activity, inhibitor; 5 µM): 77.1%

CCN1CCC2(CC1)NC(=O)c1c(c3ccc(Cl)c(Cl)c3n1C)C2C#N (racemic)
ΔTm (thermal stability, DSF; 10 µM): 1 °C

CCN(CC)CCNC(=O)c1c(C)[nH]c(/C=C2\C(=O)Nc3ccc(F)cc32)c1C
inhibition (enzyme activity, inhibitor; 10 µM): 98%

CCCS(=O)(=O)Nc1ccc(F)c(C(=O)c2c[nH]c3ncc(-c4ccc(Cl)cc4)cc23)c1F
inhibition (enzyme activity, inhibitor; 1 µM): < 10%

CNC(=O)Nc1ccc2c(c1)[C@@]1(CC2)OC(=O)N(CC(=O)N(Cc2ccc(F)cc2)[C@@H](C)C(F)(F)F)C1=O
remaining binding (cell-free assay, competition with immobilised ligand; 1 µM): 100%

Cn1c2c(c3ccc(Cl)c(Cl)c31)C(C#N)C1(CCNCC1)NC2=O (racemic)
ΔTm (thermal stability, DSF; 10 µM): 0.5 °C

CCCCN(CCCC)C(=O)CN1C[C@H](c2cc(OC)c3c(c2)OCO3)[C@@H](C(=O)O)[C@@H]1CC(C)(C)CCC
remaining binding (cell-free assay, competition with immobilised ligand; 1 µM): 100%

CNC(=O)c1cc2c(Oc3ccc(NC(=O)C4(C(=O)Nc5ccc(F)cc5)CC4)cc3)ccnc2cc1OC
inhibition (enzyme activity, inhibitor, radiometric; 1 µM): 99%

CN(C)C(=O)Cn1cc(-c2nc([C@@](C)(c3ccc(-c4cnc(N)nc4)cc3)C3CC3)no2)cn1
remaining binding (cell-free assay, competition with immobilised ligand; 1 µM): 100%

Cc1sc(C(=O)NC2COC2)cc1-n1cc(NC(=O)Nc2c(F)cccc2Cl)cn1
remaining activity (enzyme activity, inhibitor; 10 µM): 103%

Cc1c[nH]c2nccc(Oc3c(F)cc(Nc4cc(Cl)nc(N)n4)cc3F)c12
remaining binding (cell-free assay, competition with immobilised ligand; 0.1 µM): 100%

N#CCCc1ccc2c(c1)-c1[nH]c3ccc([N+](=O)[O-])cc3c1CC(=O)N2
remaining signal (cell-free assay; 0.5 µM): 77.5%

Cn1nc(C(F)(F)F)cc1-c1cnc(N2CCc3cc(S(=O)(=O)Nc4c(F)cc(Cl)cc4F)cc(N4CCCC4=O)c32)nc1
remaining binding (cell-free assay, competition with immobilised ligand; 1 µM): 100%

O=C1Nc2ccc(Cl)cc2C1=Cc1cc(Cl)c(O)c(Cl)c1
remaining signal (cell-free assay; 0.5 µM): 88.4%

CO[C@H]1CC[C@H](CNc2ccc(S(=O)(=O)NC(=O)c3ccc(N4CCN(CC5=C(c6ccc(Cl)cc6)CC(C)(C)CC5)CC4)cc3Oc3cnc4[nH]ccc4c3)cc2[N+](=O)[O-])CC1
remaining binding (cell-free assay, competition with immobilised ligand; 1 µM): 85%

Cc1cc(NC(=O)c2cccc3cc(-c4cccc5[nH]nc(N)c45)ccc23)ccc1F
activity vs control (enzyme activity, inhibitor; 0.1 µM): 96%
